Source: ChEMBL document CHEMBL2062453, “Lead optimization through VLAK protocol: new annelated pyrrolo-pyrimidine derivatives as antitumor agents” (2012)

What was measured:
Assay type in all cases: functional
[1] = test system: OVCAR-8; assay: Cytotoxicity against human OVCAR8 cells assessed as cell growth at 10 uM after 48 hrs by SRB assay relative to control; conditions: OVCAR-8, 48 h, read-out: Activity
[2] = test system: EKVX; assay: Cytotoxicity against human EKVX cells assessed as cell growth at 10 uM after 48 hrs by SRB assay relative to control; conditions: read-out: Activity
Method in brief: (§1)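 NCI primary screen of about 60 human tumour lines. Cells inoculated and preincubated, then a single test concentration added and cultures incubated 48 h. Result given as percent growth (G%) of treated versus untreated control cells.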

[3] = test system: PC-3; assay: Cytotoxicity against human PC3 cells assessed as cell growth at 10 uM after 48 hrs by SRB assay relative to control; conditions: PC-3, 48 h, read-out: Activity
[4] = test system: SK-MEL-2; assay: Cytotoxicity against human SK-MEL-2 cells assessed as cell growth at 10 uM after 48 hrs by SRB assay relative to control; conditions: SK-MEL-2, 48 h, read-out: Activity
[5] = test system: HCT-116; assay: Cytotoxicity against human HCT116 cells assessed as cell growth at 10 uM after 48 hrs by SRB assay relative to control; conditions: HCT-116, 48 h, read-out: Activity; method in brief: as §1
[6] = test system: UACC-257; assay: Cytotoxicity against human UACC257 cells assessed as cell growth at 10 uM after 48 hrs by SRB assay relative to control; conditions: UACC-257, 48 h, read-out: Activity
Method in brief: (§2)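 NCI single-dose primary screen across about 60 human tumour lines. Each line was inoculated and preincubated on microtiter plates, then exposed to one concentration of agent for 48 h. Growth is reported as percent growth (G%) of treated cells versus untreated control cells.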

[7] = test system: SNB-75; assay: Cytotoxicity against human SNB75 cells assessed as cell growth at 10 uM after 48 hrs by SRB assay relative to control; conditions: SNB-75, 48 h, read-out: Activity
[8] = test system: HOP-62; assay: Cytotoxicity against human HOP62 cells assessed as cell growth at 10 uM after 48 hrs by SRB assay relative to control; conditions: HOP-62, 48 h, read-out: Activity; method in brief: as §1
[9] = test system: SF-268; assay: Cytotoxicity against human SF268 cells assessed as cell growth at 10 uM after 48 hrs by SRB assay relative to control; conditions: SF-268, 48 h, read-out: Activity
[10] = test system: UACC-62; assay: Cytotoxicity against human UACC62 cells assessed as cell growth at 10 uM after 48 hrs by SRB assay relative to control; conditions: UACC-62, 48 h, read-out: Activity; method in brief: as §2
[11] = test system: MDA-MB-231; assay: Cytotoxicity against human MDA-MB-231 cells assessed as cell growth at 10 uM after 48 hrs by SRB assay relative to control; conditions: MDA-MB-231, 48 h, read-out: Activity; method in brief: as §1
[12] = test system: A549; assay: Cytotoxicity against human A549 cells assessed as cell growth at 10 uM after 48 hrs by SRB assay relative to control; conditions: A549, 48 h, read-out: Activity; method in brief: as §1
[13] = test system: RXF 393; assay: Cytotoxicity against human RXF393 cells assessed as cell growth at 10 uM after 48 hrs by SRB assay relative to control; conditions: RXF 393, 48 h, read-out: Activity
[14] = test system: ACHN; assay: Cytotoxicity against human ACHN cells assessed as cell growth at 10 uM after 48 hrs by SRB assay relative to control; conditions: read-out: Activity; method in brief: as §1
[15] = test system: HL-60(TB); assay: Cytotoxicity against human HL-60(TB) cells assessed as cell growth at 10 uM after 48 hrs by SRB assay relative to control; conditions: HL-60, 48 h, read-out: Activity
[16] = test system: OVCAR-4; assay: Cytotoxicity against human OVCAR4 cells assessed as cell growth at 10 uM after 48 hrs by SRB assay relative to control; conditions: OVCAR-4, 48 h, read-out: Activity
[17] = test system: HCC 2998; assay: Cytotoxicity against human HCC2998 cells assessed as cell growth at 10 uM after 48 hrs by SRB assay relative to control; conditions: HCC 2998, 48 h, read-out: Activity; method in brief: as §1
[18] = test system: TK-10; assay: Cytotoxicity against human TK10 cells assessed as cell growth at 10 uM after 48 hrs by SRB assay relative to control; conditions: TK-10, 48 h, read-out: Activity; method in brief: as §2
[19] = test system: HOP-92; assay: Cytotoxicity against human HOP92 cells assessed as cell growth at 10 uM after 48 hrs by SRB assay relative to control; conditions: HOP-92, 48 h, read-out: Activity; method in brief: as §1
[20] = test system: NCI-H460; assay: Cytotoxicity against human NCI-H460 cells assessed as cell growth at 10 uM after 48 hrs by SRB assay relative to control; conditions: NCI-H460, 48 h, read-out: Activity
[21] = test system: Malme-3M; assay: Cytotoxicity against human MALME-3M cells assessed as cell growth at 10 uM after 48 hrs by SRB assay relative to control; conditions: read-out: Activity; method in brief: as §1
[22] = test system: SK-MEL-28; assay: Cytotoxicity against human SK-MEL-28 cells assessed as cell growth at 10 uM after 48 hrs by SRB assay relative to control; conditions: SK-MEL-28, 48 h, read-out: Activity
[23] = test system: COLO 205; assay: Cytotoxicity against human COLO205 cells assessed as cell growth at 10 uM after 48 hrs by SRB assay relative to control; conditions: COLO 205, 48 h, read-out: Activity; method in brief: as §1
[24] = test system: NCI-H23; assay: Cytotoxicity against human NCI-H23 cells assessed as cell growth at 10 uM after 48 hrs by SRB assay relative to control; conditions: NCI-H23, 48 h, read-out: Activity
[25] = test system: BT-549; assay: Cytotoxicity against human BT549 cells assessed as cell growth at 10 uM after 48 hrs by SRB assay relative to control; conditions: BT-549, 48 h, read-out: Activity; method in brief: as §1
[26] = test system: HCT-15; assay: Cytotoxicity against human HCT15 cells assessed as cell growth at 10 uM after 48 hrs by SRB assay relative to control; conditions: HCT-15, 48 h, read-out: Activity; method in brief: as §1
[27] = test system: MDA-MB-435; assay: Cytotoxicity against human MDA-MB-435 cells assessed as cell growth at 10 uM after 48 hrs by SRB assay relative to control; conditions: MDA-MB-435, 48 h, read-out: Activity
[28] = test system: RPMI-8226; assay: Cytotoxicity against human RPMI8226 cells assessed as cell growth at 10 uM after 48 hrs by SRB assay relative to control; conditions: RPMI-8226, 48 h, read-out: Activity
[29] = test system: T47D; assay: Cytotoxicity against human T47D cells assessed as cell growth at 10 uM after 48 hrs by SRB assay relative to control; conditions: read-out: Activity; method in brief: as §2
[30] = test system: SW-620; assay: Cytotoxicity against human SW620 cells assessed as cell growth at 10 uM after 48 hrs by SRB assay relative to control; conditions: SW-620, 48 h, read-out: Activity; method in brief: as §2
[31] = test system: MCF7; assay: Cytotoxicity against human MCF7 cells assessed as cell growth at 10 uM after 48 hrs by SRB assay relative to control; conditions: MCF7, 48 h, read-out: Activity; method in brief: as §1
[32] = test system: NCI/ADR-RES; assay: Cytotoxicity against human NCI/ADR-RES cells assessed as cell growth at 10 uM after 48 hrs by SRB assay relative to control; conditions: read-out: Activity
[33] = test system: OVCAR-3; assay: Cytotoxicity against human OVCAR3 cells assessed as cell growth at 10 uM after 48 hrs by SRB assay relative to control; conditions: OVCAR-3, 48 h, read-out: Activity

| Compound | growth at 10 µM [1] [%] | growth at 10 µM [2] [%] | growth at 10 µM [4] [%] | growth at 10 µM [5] [%] | growth at 10 µM [6] [%] | growth at 10 µM [7] [%] | growth at 10 µM [8] [%] | growth at 10 µM [9] [%] | growth at 10 µM [10] [%] | growth at 10 µM [11] [%] | growth at 10 µM [12] [%] | growth at 10 µM [13] [%] | growth at 10 µM [14] [%] | growth at 10 µM [15] [%] | growth at 10 µM [16] [%] | growth at 10 µM [17] [%] | growth at 10 µM [18] [%] | growth at 10 µM [21] [%] | growth at 10 µM [22] [%] | growth at 10 µM [23] [%] | other results |
| --- | --- | --- | --- | --- | --- | --- | --- | --- | --- | --- | --- | --- | --- | --- | --- | --- | --- | --- | --- | --- | --- |
| CCOC(=O)CCCn1c2c(c(C)c1-c1ccccc1)C1=NC(=O)CN1C(SC)=N2 | 99 | 97 | 114 | 112 | 113 | 80 | 111 | 105 | 95 | 130 | 108 | 108 | 112 | 90 | 94 | 127 | 123 | 116 | 100 | 129 | growth at 10 µM [3]: 93%; growth at 10 µM [19]: 80%; growth at 10 µM [20]: 94%; growth at 10 µM [24]: 110%; growth at 10 µM [25]: 107%; growth at 10 µM [26]: 114%; growth at 10 µM [27]: 111%; growth at 10 µM [28]: 81%; growth at 10 µM [29]: 88%; growth at 10 µM [30]: 110%; growth at 10 µM [31]: 84%; growth at 10 µM [32]: 95%; growth at 10 µM [33]: 110% |
| CSC1=Nc2c(c(C)c(-c3ccccc3)n2CCCC(=O)O)C2=NC(=O)CN12 | 98 | 95 | 117 | 96 | 99 | 83 | 88 | 96 | 95 | 107 | 101 | 96 | 89 | 83 | 92 | 106 | 135 | 133 | 84 | 153 | growth at 10 µM [3]: 94%; growth at 10 µM [19]: 95%; growth at 10 µM [20]: 102%; growth at 10 µM [24]: 105%; growth at 10 µM [25]: 94%; growth at 10 µM [26]: 95%; growth at 10 µM [27]: 107%; growth at 10 µM [28]: 88%; growth at 10 µM [29]: 106%; growth at 10 µM [30]: 94%; growth at 10 µM [31]: 94%; growth at 10 µM [32]: 98%; growth at 10 µM [33]: 109% |
| CSC1=Nc2c(c(C)c(-c3ccccc3)n2CCCN2CCN(C)CC2)C2=NC(=O)CN12 | 93 | 96 | 92 | 93 | 100 | 51 | 89 | 88 | 87 | 82 | 90 | 106 | 90 | 91 | 89 | 100 | 127 | 125 | 103 | 91 | growth at 10 µM [20]: 101%; growth at 10 µM [24]: 94%; growth at 10 µM [26]: 102%; growth at 10 µM [27]: 105%; growth at 10 µM [28]: 66%; growth at 10 µM [29]: 80%; growth at 10 µM [30]: 101%; growth at 10 µM [31]: 86%; growth at 10 µM [32]: 98%; growth at 10 µM [33]: 96% |
| COC(=O)C(Cc1cnc[nH]1)NC(=O)CCCn1c(C)c(C)c2c1N=C(SC)N1CC(=O)N=C21 (stereo unspecified) | 103 | 95 | 105 | 100 | 107 | 79 | 103 | 106 | 109 | 112 | 98 | 112 | 113 | 92 | 90 | 103 | 111 | 108 | 113 | 118 | growth at 10 µM [3]: 88%; growth at 10 µM [19]: 92%; growth at 10 µM [20]: 99%; growth at 10 µM [24]: 109%; growth at 10 µM [25]: 107%; growth at 10 µM [26]: 105%; growth at 10 µM [27]: 102%; growth at 10 µM [28]: 100%; growth at 10 µM [29]: 104%; growth at 10 µM [30]: 98%; growth at 10 µM [31]: 92%; growth at 10 µM [32]: 110%; growth at 10 µM [33]: 121% |
| CSC1=Nc2c(c(C)c(-c3ccccc3)n2CCCN2CCCCC2)C2=NC(=O)CC(C)N12 (stereo unspecified) | 45 | 42 | 63 | 43 | 41 | 50 | 82 | 66 | 54 | 70 | 32 | 56 | 67 | -33 | 44 | 61 | 49 | 57 | 43 | -87 | growth at 10 µM [20]: 38%; growth at 10 µM [24]: 63%; growth at 10 µM [26]: 81%; growth at 10 µM [27]: 26%; growth at 10 µM [28]: -51%; growth at 10 µM [29]: -2%; growth at 10 µM [30]: 62%; growth at 10 µM [31]: 14%; growth at 10 µM [32]: 82%; growth at 10 µM [33]: 24% |
| CSC1=Nc2c(c(C)c(-c3ccccc3)n2CCCCl)C2=NC(=O)CN12 | 88 | 54 | 75 | 27 | 84 | 21 | 64 | 77 | 37 | 65 | 74 | 95 | 88 | 27 | 76 | 72 | 105 | 83 | 56 | 79 | growth at 10 µM [3]: 69%; growth at 10 µM [19]: 65%; growth at 10 µM [24]: 78%; growth at 10 µM [25]: 61%; growth at 10 µM [26]: 65%; growth at 10 µM [27]: -31%; growth at 10 µM [28]: 51%; growth at 10 µM [29]: 72%; growth at 10 µM [30]: 44%; growth at 10 µM [31]: 36%; growth at 10 µM [32]: 58%; growth at 10 µM [33]: 85% |
